In test [1] the test system is Rattus norvegicus. The test is described as follows: Effect on conflict responding in Long-Evans rats when 25 mg/kg was administered by oral gavage in a modified Geller-Seifter conflict schedule and the value ranges from -10 to + 13. The format is functional. In a few lines:
(§1)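 Rats run on a modified Geller-Seifter conflict schedule. Shock was 0.00 mA for the first response of each conflict period, rising by 0.05 mA per successive response. 25 mg/kg given by oral gavage as a 0.5% methylcellulose suspension, 60 min before the operant session. Result is percent change in conflict responses versus the preceding day, mean and SEM, at least four rats.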

For test [2], the target named is GABA-A receptor; anion channel. The experiment in a line: Concentration that inhibits binding of 1.5 nM [3H]diazepam to rat brain benzodiazepine receptor. The method in brief:
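Membranes from male Sprague-Dawley rat brain (110–220 g; cerebellum and pons medulla removed), homogenized in 0.32 M sucrose. The 30000g pellet was stored frozen and resuspended in Tris-HCl pH 7.5. Filtered on GF/C and washed with ice-cold buffer, then scintillation counted.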

For test [3], the target named is T1, GABA-A receptor; anion channel (Rattus norvegicus) (UniProt O09028+P15431+P18506+P18508+P19969+P20236+P23574+P23576+P28471+P28473+P30191+P62813+P63079+P63138+Q91ZM7+Q9ES14). The experiment in a line: The percent inhibition of [3H]diazepam binding to the benzodiazepine receptor of rat brain elicited by 100 uM of compound.
In test [4] the test system is Rattus norvegicus. The test is described as follows: Effect on conflict responding in Long-Evans rats when 25 mg/kg was administered by oral gavage in a modified Geller-Seifter conflict schedule. Format: functional. In a few lines:
as §1

Test [5] concerns the target T1, GABA-A receptor; anion channel (Rattus norvegicus). The test is described as follows: Percent inhibition of [3H]diazepam binding to rat brain GABA-A benzodiazepine receptor at 100 uM. In a few lines: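 Membranes from male Sprague-Dawley rat brain (110–220 g; cerebellum and pons medulla removed), homogenized in 0.32 M sucrose. The 30000g pellet was stored frozen and resuspended in Tris-HCl pH 7.5. […] Filtered on GF/C and washed with ice-cold buffer, then scintillation counted. Percent inhibition of specific binding at 100 μM; IC50 usually determined when >75%.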

Test [6] deals with Rattus norvegicus. The experiment in a line: Effect on conflict responding in Long-Evans rats when 10 mg/kg was administered by oral gavage in a modified Geller-Seifter conflict schedule. Format: functional. In a few lines:
(§2)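 Rats on a modified Geller-Seifter operant conflict schedule were dosed by oral gavage as a 0.5% methylcellulose suspension 60 min before the session. Shock was 0.00 mA for the first response in each conflict period, rising 0.05 mA with each further response. The value is the percent change in conflict responses from the preceding day, as mean and SEM of at least four rats.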

In test [7] the test system is Rattus norvegicus. The experiment in a line: Effect on conflict responding in Long-Evans rats when 5 mg/kg was administered by oral gavage in a modified Geller-Seifter conflict schedule. Format: functional. In a few lines:
as §2

[8] abbreviates: in the assay text read “10 uM” for “100 uM”.

Structures are written as SMILES.

This note sets out measurements from ChEMBL document CHEMBL1124455, “Benzodiazepine receptor binding activity of 6,9-disubstituted purines” (J Med Chem, 1989).

Regarding `CN(c1ncnc2c1ncn2Cc1ccccc1)C1CCCC1`, the Change in conflict in the test on Rattus norvegicus [1] was -10%. In addition, the IC50 in test [2] was 14 µM.

For `CCN(C)c1ncnc2c1ncn2Cc1ccccc1`, in test [2], the IC50 came out at 19 µM.

`CN(C)c1ncnc2c1ncn2CCc1ccccc1`: the inhibition in test [3] was found to be 0%.

In the case of `Nc1ncnc2c1ncn2Cc1ccccc1` [9-BENZYL-9H-ADENINE], the IC50 in test [2] worked out at 37 µM.

For `CN(C)c1ncnc2c1ncn2Cc1cccc(O)c1`, the IC50 in test [2] turned out to be 1.2 µM. In addition, in the test on Rattus norvegicus [4], the Change in conflict is 2%.

In turn, `Cc1ccccc1Cn1cnc2c(N(C)C)ncnc21` registered an inhibition in test [3] of 70%.

In the case of `CN(C)c1ncnc2c1ncn2Cc1ccc(N)cc1`, the inhibition in test [3] is 67%.

`CN(C)c1ncnc2c1ncn2Cc1ccc([N+](=O)[O-])cc1`: the inhibition in test [3] amounted to 23%.

As for `Cn1cnc2c(ncn2Cc2ccccc2)c1=O`, in test [2], the IC50 is 15.5 µM. For the same compound, the Change in conflict in the test on Rattus norvegicus [4] is listed as -16%.

The compound `CN(C)c1ncnc2c1ncn2Cc1cccc(C(F)(F)F)c1` gave an inhibition in test [3] of 49%.

`CN(C)c1ncnc2c1ncn2Cc1cccc(N)c1` registered an IC50 in test [2] of 0.9 µM. The Change in conflict with Rattus norvegicus [4] stood at 4%.

As for `CN(C)c1ncnc2c1ncn2Cc1ccccc1F`, the IC50 in test [2] is 5.4 µM. For the same compound, in the test with Rattus norvegicus [4], the Change in conflict is given as 17%.

Turning to `COc1ccccc1Cn1cnc2c(N(C)C)ncnc21`, the IC50 in test [2] was 20 µM.

In test [5], `c1ccc(Cn2cnc3cncnc32)cc1` showed an inhibition of 34%.

`CN(C)c1ncnc2c1ncn2Cc1cccc(I)c1`: in test [3], the inhibition turned out to be 64%.

In test [2], `CC(=O)Oc1cccc(Cn2cnc3c(N(C)C)ncnc32)c1` came in with an IC50 of 0.44 µM. Further, in the test with Rattus norvegicus [4], the Change in conflict is 2%.

Consider `CNC1=Nc2ccc(Cl)cc2C(c2ccccc2)=[N+]([O-])C1` [CHLORDIAZEPOXIDE], for which the Change in conflict worked out at 46% with Rattus norvegicus [6], 24% in the test on Rattus norvegicus [7] and 67% in the test on Rattus norvegicus [4]. In test [2], the IC50 amounted to 0.2 µM.

Regarding `CC(=O)Nc1ccc(Cn2cnc3c(N(C)C)ncnc32)cc1`, the inhibition in test [3] is 22%.

In test [3], `Cc1cccc(Cn2cnc3c(N(C)C)ncnc32)c1` had an inhibition of 62%.

In test [2], `CN(C)c1ncnc2c1ncn2Cc1ccccc1Cl` gave an IC50 of 13 µM.

In turn, `C[C@H](c1ccccc1)n1cnc2c(N(C)C)ncnc21` showed an inhibition in test [3] of 56%.

Regarding `Cc1ccc(Cn2cnc3c(N(C)C)ncnc32)cc1`, the inhibition in test [3] was determined as 22%.

As for `COc1ccc(Cn2cnc3c(N(C)C)ncnc32)cc1`, the inhibition in test [3] came to 0%.

In the case of `C[C@@H](c1ccccc1)n1cnc2c(N(C)C)ncnc21`, in test [2], the IC50 was found to be 2.1 µM. Also, in the test on Rattus norvegicus [4], the Change in conflict was found to be 5%.

In test [3], `CN(C)c1ncnc2c1ncn2Cc1ccc(F)cc1` had an inhibition of 23%.

`CN(C)c1ncnc2c1ncn2Cc1cccc(OC(=O)C(C)(C)C)c1` had an IC50 in test [2] of 1.6 µM. For the same compound, the Change in conflict in the test on Rattus norvegicus [4] is 6%.

The compound `OCCNc1ncnc2c1ncn2Cc1ccccc1` had an inhibition in test [5] of 73%.

In test [2], `CN(C)c1ncnc2c1ncn2C1CCCc2ccccc21` (stereo unspecified) gave an IC50 of 22 µM.

Compound `CN(C)c1ncnc2c1ncn2Cc1ccccc1N` registered an inhibition in test [3] (setting [8]) of 19%.

Consider `CN(C)c1ncnc2c1ncn2Cc1ccccc1[N+](=O)[O-]`, for which, in test [3] (setting [8]), the inhibition amounted to 48%.

Regarding `CN(C)c1ncnc2c1ncn2C(c1ccccc1)c1ccccc1`, the IC50 in test [2] amounted to 17 µM.

Regarding `CN(C)c1ncnc2c1ncn2Cc1ccc(C#N)cc1`, the inhibition in test [3] turned out to be 26%.

As for `COc1cccc(Cn2cnc3c(N(C)C)ncnc32)c1`, the inhibition in test [3] worked out at 70%.

For `CCNc1ncnc2c1ncn2Cc1ccccc1`, in test [2], the 50% inhibitory concentration (IC50) was determined as 19 µM.

Turning to `c1ccc(Cn2cnc3c(N4CCCC4)ncnc32)cc1`, the IC50 in test [2] came out at 16 µM. In the test with Rattus norvegicus [4], the Change in conflict stood at 10%.

In turn, `CN(C)c1ncnc2c1ncn2C` yielded an inhibition in test [3] of 0%.

With `CCN(CC)c1ncnc2c1ncn2Cc1ccccc1`, the inhibition in test [3] was found to be 83%.

`CN(C)c1ncnc2c1ncn2Cc1ccc(O)cc1` yielded an inhibition in test [3] (setting [8]) of 15%.

In test [2], `c1ccc(Cn2cnc3c(N4CCC4)ncnc32)cc1` had an IC50 of 15 µM. The Change in conflict in the test with Rattus norvegicus [4] is recorded as -7%.

Compound `CN(C)c1ncnc2c1ncn2Cc1cccc(F)c1` returned an IC50 in test [2] of 7.3 µM.

As to `CN(C)c1ncnc2c1ncn2CCCc1ccccc1`, the inhibition in test [3] is 0%.

In test [2], `CN(C)c1ncnc2c1ncn2Cc1ccccc1` gave an IC50 of 13 µM. Further, the Change in conflict in the test on Rattus norvegicus [4] was -17%.

`CN(C)c1ncnc2c1ncn2Cc1cccc(CO)c1` yielded an IC50 in test [2] of 5 µM. The Change in conflict with Rattus norvegicus [4] was determined as 4%.

For the compound `c1ccc(Cn2cnc3c(NC4CC4)ncnc32)cc1`, in test [5], the inhibition was determined as 68%.

For `COc1ncnc2c1ncn2Cc1ccccc1` [9-BENZYL-6-METHOXY-9H-PURINE], the IC50 in test [2] was found to be 14 µM. Besides, the Change in conflict in the test with Rattus norvegicus [4] was 26%.

In the case of `Clc1ncnc2c1ncn2Cc1ccccc1`, the inhibition in test [3] was determined as 40%.

The compound `CN(C)c1ncnc2c1ncn2Cc1cccc(Br)c1` returned an inhibition in test [3] of 63%.

The compound `CSc1ncnc2c1ncn2Cc1ccccc1` registered a concentration for half-maximal inhibition (IC50) in test [2] of 3.3 µM. Also, the Change in conflict with Rattus norvegicus [4] stood at 13%.

In test [3], `CN(C)c1ncnc2c1ncn2Cc1cccc([N+](=O)[O-])c1` gave an inhibition of 48%.

Consider `CN(C)c1ncnc2c1ncn2Cc1ccc(OCc2ccccc2)cc1`, for which, in test [3], the inhibition is 11%.

In turn, `CN(C)c1ncnc2nc[nH]c12` yielded an inhibition in test [3] of 57%.

For the compound `CN(C)c1ncnc2c1ncn2Cc1cccc(C#N)c1`, the inhibition in test [3] came to 70%.

For `CN(C)c1ncnc2c1ncn2-c1ccccc1`, in test [5], the inhibition is 0%.

`CN(C)c1ncnc2c1ncn2Cc1ccc(Cl)cc1`: in test [3], the inhibition is 24%.

On to `CNc1ncnc2c1ncn2Cc1ccccc1`, for which the IC50 in test [2] turned out to be 24 µM. Also, the Change in conflict in the test on Rattus norvegicus [4] is listed as -3%.

In test [5], `CN(C)c1ncnc2c1ncn2C1Cc2ccccc2C1` gave an inhibition of 48%.

`CN(C)c1ncnc2c1ncn2Cc1cccc(Cl)c1` returned an inhibition in test [3] of 59%.

Regarding `Oc1ncnc2c1ncn2Cc1ccccc1`, the IC50 in test [2] is 19 µM.

By IC50 is commonly meant the midpoint of a concentration-inhibition curve. A high value points to weaker potency in that assay. For orientation: inhibition means how much of the control response was suppressed. Lower therefore signals a response near the control.
